procasp3 activ – activators of human procaspase-3 D3A mutant, primary screen, biochemical, absorbance, PC-3 D3A mutant, single concentration; recombinant procaspase-3 D3A, Ac-DEVD-pNA absorbance 405 nm; actives 0.11% (n = 330,000); activation, % at 8.5 µM;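 active = activation above the mean of all tested compounds plus 3 SD, cut at about 21% in these data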;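 note: 0% = DMSO alone and 100% = DMSO wells spiked with extra 5 µM PC-3 D3A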
Target sequence (P42574 whole entry D9A/D28A/D175A): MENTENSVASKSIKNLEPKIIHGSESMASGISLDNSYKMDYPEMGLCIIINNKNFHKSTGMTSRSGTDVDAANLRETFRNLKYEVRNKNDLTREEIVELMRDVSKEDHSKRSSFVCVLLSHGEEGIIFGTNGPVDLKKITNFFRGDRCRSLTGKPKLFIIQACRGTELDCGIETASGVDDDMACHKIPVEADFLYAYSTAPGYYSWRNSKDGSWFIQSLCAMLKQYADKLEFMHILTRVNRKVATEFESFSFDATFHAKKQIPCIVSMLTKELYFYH
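System: Procaspase-3 D3A mutant. Medium: Zinc-free 300 mM NaCl, 50 mM HEPES, 0.01% Triton X-100. Schedule: 1 h preincubation plus 2 h reaction at 25 °C. Measured by: 405 nm absorbance of p-nitroaniline, reads at 0 and 120 min. Read-out: percent activation relative to control range.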
procasp7 counter – procaspase-7 activators, primary screen, counter-screen for procaspase-3 activator project, biochemical, absorbance, HTS, human | actives 0.093% (n = 330,000) | activation, % at 8.5 µM | Caspase-7 (Homo sapiens), P55210 | recombinant procaspase-7, Ac-DEVD-pNA absorbance 405 nm; D23A/D198A/D206A triple mutant, cannot self-cleave; scale: DMSO 0, 5 µM enzyme 100;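 active = percent activation above the screen-wide mean plus 3 SD, cut at about 25% in these data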
Target sequence (P55210 whole entry D23A/D198A/D206A): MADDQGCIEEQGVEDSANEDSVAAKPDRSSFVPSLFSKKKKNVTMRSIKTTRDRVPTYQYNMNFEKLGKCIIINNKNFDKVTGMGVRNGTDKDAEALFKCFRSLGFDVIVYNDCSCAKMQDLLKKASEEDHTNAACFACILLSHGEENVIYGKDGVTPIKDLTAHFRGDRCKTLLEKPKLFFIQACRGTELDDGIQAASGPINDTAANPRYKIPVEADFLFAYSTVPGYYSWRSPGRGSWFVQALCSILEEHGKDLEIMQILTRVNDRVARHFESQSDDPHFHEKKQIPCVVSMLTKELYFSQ
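Detection: p-Nitroaniline absorbance at 405 nm, read at 0 and 120 min; system: Uncleavable procaspase-7 mutant enzyme; evaluation: % activation from two-timepoint absorbance difference, scaled to controls; times: 1 h enzyme–compound preincubation and 2 h substrate reaction, both 25 °C; buffer or medium: Zinc-free HEPES pH 7.4 with 300 mM NaCl, 0.01% Triton X-100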
MPTP inh – mitochondrial permeability transition pore inhibitors, primary screen, biochemical, isolated mouse mitochondria, absorbance; Ca2+ swelling absorbance, 30 min; inhibition, % at 10 µM; actives 1.4% (n = 360,000); AID 602449, 2012;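 active = inhibition of 50% or more, scaled per plate between neutral and stimulator controls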;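 note: 0% = DMSO wells given calcium and 100% = 1 mM EGTA wells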
aDG glyco act – activators of alpha-DG glycosylation, primary screen, uHTS, Pro5-aDG cells, AlphaScreen. alpha-DG glycosylation AlphaScreen (IIH6); 0% Pro5, 100% B10-LARGE cell signal. activation, % at 10 µM. actives 0.22% (n = 360,000);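 active = activation of at least 8% versus controls, or a plate z-score of at least 8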;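 note: Pro5 are CHO cells carrying HIG-tagged alpha-DG that lacks glycosylation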
NR3A LBD binder – binders of NR3A ligand-binding domain, primary screen, biophysical, differential scanning fluorimetry, uHTS; AID 1259313, 2017; actives 2.5% (n = 340,000); NR3A LBD differential scanning fluorimetry, Tm shift; 0% = protein alone, 100% = glycine-bound protein; Tm shift relative to glycine control, % at 25 µM; Glutamate receptor ionotropic, NMDA 3A (GRIN3A) ligand-binding domain;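 active = melting temperature shift of at least 10% of the positive control shift, at one fixed dose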
The depositor's hits bear a star; . = no result shown. Compounds with a hit are over-represented: about 3.7% of the library has one in this group of screens.

SMILES | procasp3 activ | procasp7 counter | MPTP inh | aDG glyco act | NR3A LBD binder
Cc1ccc2nc(C)c3c(c2c1)OC(C(C)(Cl)Br)C3 (configuration not stated) | -1 | -5 | 3 | 1 | 3
O=C(CSc1nnc(-c2c[nH]c3ccccc23)n1C1CC1)NC1CCS(=O)(=O)C1 (configuration not stated) | . | . | -1 | 0 | .
COc1ccc(NC(=O)COc2ccc(S(=O)(=O)N3CCOCC3)cc2C)cc1OC | 4 | -5 | -2 | 0 | 0
CCc1ccc(Nc2nnc(SCC(=O)Nc3sccc3C(N)=O)s2)cc1 | -7 | -9 | 1 | 0 | 10*
CCO[C@@H]1OC(C(=O)N2CCN(Cc3ccccc3)CC2)=C[C@H](c2cn(C(C)=O)c3ccccc23)[C@H]1CCCO | 6 | 2 | 1 | 0 | 12*
CC(C)OC(=O)C(C(=O)C(F)(F)F)c1cc(NS(=O)(=O)c2ccc3ccccc3c2)c2ccccc2c1O (configuration not stated) | -9 | -15 | -14 | 2 | 24*
O=C(NC(Cc1ccccc1)C(=O)O)/C(=C/c1ccccc1)NC(=O)c1ccccc1 (configuration not stated) | -10 | -4 | 2 | 0 | 14*
Cc1cc(C)c(C(=O)COC(=O)c2cccc(S(=O)(=O)N3CCOCC3)c2)cc1C | . | . | -2 | 0 | .
COc1ccccc1N(C)S(=O)(=O)c1ccc(C(=O)Nc2nc(C)cs2)cc1 | -4 | 6 | 0 | 0 | 1
Cc1cccc(C)c1NC(=O)C1(C)CN(S(C)(=O)=O)CC(=O)N1CCCN1CCOCC1 (configuration not stated) | . | . | 0 | 0 | .
CCOc1ccc(OCCC(=O)OC(C)C(=O)Nc2ccc(C(C)=O)cc2)cc1 (configuration not stated) | 8 | -8 | -1 | 0 | 20*
Cc1ccc(-n2nnnc2SCC(=O)Nc2nc(-c3ccc(F)cc3)cs2)cc1C | -4 | -1 | 11 | 0 | 30*
COc1cc(OC)c(N(C)S(=O)(=O)c2cccc(C(=O)OCC(=O)c3c[nH]c4ccccc34)c2)cc1Cl | 0 | 3 | 30 | 2 | 26*
Cc1ccc(C(=O)NCCSc2ccc(Cl)cc2)cc1S(=O)(=O)Nc1ccccc1 | 7 | 2 | 48 | 0 | 22*
O=C1OCCN1C(=O)[C@H]1[C@H](c2ccc(F)cc2)C(c2cccc(Cl)c2)=NN1c1ccc(Br)cc1 | 19 | 15 | -1 | 1 | 25*
CN(C)Cc1c(C(=O)N/N=C/c2cccc(OCc3ccc(F)cc3)c2)nnn1-c1nonc1N | -9 | 0 | 2 | 0 | 3
Cc1ccc(C(=O)Cn2c(C)cc(C)c(C#N)c2=O)cc1 | -3 | -6 | 2 | 0 | 13*
CCCNC(=O)C1(C)CCN(Cc2ccc(-c3ccccc3)o2)C1 (configuration not stated) | . | . | -1 | 0 | .
O=C(CCCN1C(=O)/C(=C/c2ccccc2Cl)SC1=S)NNC(=O)c1cccnc1 | 5 | -9 | 4 | 0 | -2
Cc1[nH]c2ccccc2c1C(=O)COC(=O)C1CC(O)CN1S(=O)(=O)c1ccc(Cl)cc1 (configuration not stated) | -4 | 3 | 1 | 0 | -12
COc1cccc(Nc2nc(-c3cccs3)nc3ccccc23)c1 | -6 | 8 | 14 | 1 | 21*
O=C(c1ccccc1)N1CCN=C1SCc1ccc([N+](=O)[O-])cc1 | -10 | -2 | 0 | -1 | 24*
COc1cccc(NCc2cc(=O)oc3cc(C)c(O)cc23)c1 | 9 | -4 | 0 | 0 | -13
CC(C)Cc1csc(NC(=O)c2ccccc2Cl)c1C(=O)O | 4 | 10 | -1 | 0 | 12*
CCN(CC)C1Oc2cc3c(cc2C(c2cc(OC)c(OC)c(OC)c2)C1C)OCO3 (configuration not stated) | . | . | 4 | 0 | 2
SMILES | procasp3 activ | procasp7 counter | MPTP inh | aDG glyco act | NR3A LBD binder
Cc1ccccc1S(=O)(=O)NC(=O)C1(C)CCN1C(=O)Cc1ccccc1Cl (configuration not stated) | . | . | -1 | 0 | .
CCCCC(=O)N(C)c1c(CC)nc2c(OCc3ccc(C(F)(F)F)cc3)cccn12 | . | . | 0 | 0 | .
Cc1ccc(-c2nc(N=Nc3ccc(O)cc3)n[nH]2)cc1 | -2 | -12 | 2 | 0 | 1
COC(=O)c1cc(S(=O)(=O)N2CCN(c3ccc(F)cc3)CC2)c[nH]1 | 1 | 4 | -1 | 0 | 2
CCN(CC)S(=O)(=O)c1ccc(Oc2ccccc2)cc1 | -2 | -3 | 0 | 0 | 13*
O=C(N/N=C/c1ccc(O)c(O)c1)c1cccc(S(=O)(=O)N2CCCC2)c1 | -9 | 6 | 2 | 0 | 2
COc1cc(/C=C2/C(=O)N(c3cccc(Br)c3)N=C2C)cc(OC)c1O | 9 | 2 | 14 | 0 | 15*
N#CC(=C1C=CC(=NO)C(Cl)=C1)c1ccccc1 | . | . | 2 | 0 | .
CC(=Nc1ccccc1)C1=C(O)C(Cc2ccc(O)cc2)NC1=O (configuration not stated) | . | . | 0 | 0 | -6
O=[N+]([O-])c1cc(Br)cc(/C=N/n2cnnc2)c1O | -7 | 0 | 0 | 0 | 1
O=C(Nc1ccc(F)cc1F)NC1CCN(S(=O)(=O)c2ccc(F)cc2)CC1 | 11 | 5 | -1 | 1 | 5
CCOC(=O)c1c(NC(=O)c2ccccc2N(C)S(=O)(=O)c2ccccc2)sc2c1CCCC2 | 8 | 12 | 3 | 0 | 0
O=C(C[C@H]1C(=O)N(Cc2ccccc2)C[C@@H]1Cc1ccccc1)Nc1ccc(Br)cc1 | . | . | 1 | 0 | .
N/C(=N\OC(=O)c1cccc(Br)c1)c1ccc(Br)cc1 | -5 | 6 | -1 | 0 | 23*
CCCOc1ccc(OCCSc2nnc(N)s2)cc1 | 1 | 0 | . | . | -2
COc1ccc(N(C(=O)c2ccco2)C(C(=O)NC2CCCC2)c2ccc(N(C)C)cc2)cc1 (configuration not stated) | -6 | -1 | -1 | 0 | 10*
O=C(/C(=N/N=C/c1ccc(O)c(O)c1O)c1ccccc1)c1ccccc1 | -8 | -23 | 17 | 0 | 18*
COc1cccc(/C=C/C(=O)Nc2ccc(C(=O)Nc3cccc(S(N)(=O)=O)c3)cc2)c1OC | 0 | 8 | 1 | 0 | 39*

High-throughput results from PubChem.
